In ChEMBL document CHEMBL4715736, “Identification of anticancer agents based on the thieno[2,3-b]pyridine and 1H-pyrazole molecular scaffolds” (2016):

Experiments:
Assay type in all cases: functional
NCI-H226 [1] = assay: Growth inhibition of human NCI-H226 cells assessed as cell growth at 0.01 uM incubated for 48 hrs by sulforhodamine B assay relative to control; details: read-out: Activity
SNB-75 [2] = assay: Growth inhibition of human SNB-75 cells assessed as cell growth at 0.01 uM incubated for 48 hrs by sulforhodamine B assay relative to control; details: read-out: Activity
PC-3 = assay: Growth inhibition of human PC-3 cells assessed as cell growth at 0.01 uM incubated for 48 hrs by sulforhodamine B assay relative to control; details: read-out: Activity
SR = assay: Growth inhibition of human SR cells assessed as cell growth at 0.1 uM incubated for 48 hrs by sulforhodamine B assay relative to control; details: read-out: Activity
HOP-62 = assay: Growth inhibition of human HOP-62 cells assessed as cell growth at 0.1 uM incubated for 48 hrs by sulforhodamine B assay relative to control; details: read-out: Activity
NCI-H226 [3] = assay: Growth inhibition of human NCI-H226 cells assessed as cell growth at 0.1 uM incubated for 48 hrs by sulforhodamine B assay relative to control; details: read-out: Activity
SNB-19 = assay: Growth inhibition of human SNB-19 cells assessed as cell growth at 0.1 uM incubated for 48 hrs by sulforhodamine B assay relative to control; details: read-out: Activity
SK-MEL-5 = assay: Growth inhibition of human SK-MEL-5 cells assessed as cell growth at 0.1 uM incubated for 48 hrs by sulforhodamine B assay relative to control; details: read-out: Activity
CCRF-CEM [4] = assay: Growth inhibition of human CCRF-CEM cells assessed as cell growth at 1 uM incubated for 48 hrs by sulforhodamine B assay relative to control; details: read-out: Activity
How it was run: (§1)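 NCI Developmental Therapeutics Program NCI60 panel. Compounds that were active in the 10 µM one-dose screen went on to dose–response testing. Growth at each concentration is expressed relative to untreated control (100%). GI50 (concentration giving 50% of maximal inhibition of proliferation) and TGI (concentration giving total growth inhibition) were derived from the curves.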

HCT-15 = assay: Growth inhibition of human HCT-15 cells assessed as cell growth at 1 uM incubated for 48 hrs by sulforhodamine B assay relative to control; details: read-out: Activity
SNB-75 [5] = assay: Growth inhibition of human SNB-75 cells assessed as cell growth at 1 uM incubated for 48 hrs by sulforhodamine B assay relative to control; details: read-out: Activity
ACHN = assay: Growth inhibition of human ACHN cells assessed as cell growth at 1 uM incubated for 48 hrs by sulforhodamine B assay relative to control; details: read-out: Activity
UO-31 = assay: Growth inhibition of human UO-31 cells assessed as cell growth at 1 uM incubated for 48 hrs by sulforhodamine B assay relative to control; details: read-out: Activity
CCRF-CEM [6] = assay: Growth inhibition of human CCRF-CEM cells assessed as cell growth at 100 uM incubated for 48 hrs by sulforhodamine B assay relative to control; details: read-out: Activity; how it was run: as §1
K562 = assay: Growth inhibition of human K562 cells assessed as cell growth at 100 uM incubated for 48 hrs by sulforhodamine B assay relative to control; details: read-out: Activity
KM12 [7] = assay: Growth inhibition of human KM12 cells assessed as cell growth at 100 uM incubated for 48 hrs by sulforhodamine B assay relative to control; details: read-out: Activity
SNB-75 [8] = assay: Growth inhibition of human SNB-75 cells assessed as cell growth at 100 uM incubated for 48 hrs by sulforhodamine B assay relative to control; details: read-out: Activity
UACC-62 [9] = assay: Growth inhibition of human UACC-62 cells assessed as cell growth at 100 uM incubated for 48 hrs by sulforhodamine B assay relative to control; details: read-out: Activity
OVCAR-5 = assay: Growth inhibition of human OVCAR-5 cells assessed as cell growth at 100 uM incubated for 48 hrs by sulforhodamine B assay relative to control; details: read-out: Activity
OVCAR-8 = assay: Growth inhibition of human OVCAR-8 cells assessed as cell growth at 100 uM incubated for 48 hrs by sulforhodamine B assay relative to control; details: read-out: Activity
A498 = assay: Growth inhibition of human A498 cells assessed as cell growth at 100 uM incubated for 48 hrs by sulforhodamine B assay relative to control; details: read-out: Activity; how it was run: as §1
DU-145 = assay: Growth inhibition of human DU-145 cells assessed as cell growth at 100 uM incubated for 48 hrs by sulforhodamine B assay relative to control; details: read-out: Activity; how it was run: as §1
Hs-578T = assay: Growth inhibition of human Hs-578T cells assessed as cell growth at 100 uM incubated for 48 hrs by sulforhodamine B assay relative to control; details: read-out: Activity
HOP-92 = assay: Growth inhibition of human HOP-92 cells incubated for 48 hrs by sulforhodamine B assay
How it was run: (§2)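 NCI60 panel at the NCI Developmental Therapeutics Program. Only compounds active in the 10 µM screen went to dose-response testing. GI50, the concentration giving 50% of maximal inhibition of proliferation, and TGI, the concentration giving total growth inhibition, were derived from the dose-response curves.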

NCI-H460 = assay: Growth inhibition of human NCI-H460 cells incubated for 48 hrs by sulforhodamine B assay; how it was run: as §2
COLO 205 = assay: Growth inhibition of human COLO 205 cells incubated for 48 hrs by sulforhodamine B assay; how it was run: as §1
KM12 [10] = assay: Growth inhibition of human KM12 cells incubated for 48 hrs by sulforhodamine B assay; how it was run: as §2
SNB-75 [11] = assay: Growth inhibition of human SNB-75 cells incubated for 48 hrs by sulforhodamine B assay
How it was run: (§3)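 NCI DTP 60-line human tumour panel. Dose-response curves were run only for ligands active in the initial 10 µM screen. GI50 (concentration giving 50% of maximal inhibition of proliferation) and TGI (concentration giving total growth inhibition) were derived from these curves.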

UACC-62 [12] = assay: Growth inhibition of human UACC-62 cells incubated for 48 hrs by sulforhodamine B assay; how it was run: as §3
RXF 393 = assay: Growth inhibition of human RXF 393 cells incubated for 48 hrs by sulforhodamine B assay; how it was run: as §3
MDA-MB-231 = assay: Growth inhibition of human MDA-MB-231 cells incubated for 48 hrs by sulforhodamine B assay; how it was run: as §2
[13] = read-out: LC50 (the source's name)

With CCc1cccc(C)c1NC(=O)c1sc2nc3c(cc2c1N)C(=O)CCC3 the growth at 0.01 µM (NCI-H226 [1]) was 96%, the growth at 0.01 µM (SNB-75 [2]) was 73% and the growth at 0.01 µM (PC-3) was 94%. It also gave a growth at 0.1 µM (SR) of 101%, a growth at 0.1 µM (HOP-62) of 92% and a growth at 0.1 µM (NCI-H226 [3]) of 94%. It also gave a growth at 0.1 µM (SNB-19) of 91%, a growth at 0.1 µM (SK-MEL-5) of 89% and a growth at 1 µM (CCRF-CEM [4]) of 16%. It also gave a growth at 1 µM (HCT-15) of 29%, a growth at 1 µM (SNB-75 [5]) of -2% and a growth at 1 µM (ACHN) of 44%. For the same molecule, the growth at 1 µM (UO-31) was 37%, the growth at 100 µM (CCRF-CEM [6]) was -11% and the growth at 100 µM (K562) was -52%. The growth at 100 µM (KM12 [7]) was 4%, the growth at 100 µM (SNB-75 [8]) was 29% and the growth at 100 µM (UACC-62 [9]) was 14%. The growth at 100 µM (OVCAR-5) was 30%, the growth at 100 µM (OVCAR-8) was -2% and the growth at 100 µM (A498) was -16%. It also gave a growth at 100 µM (DU-145) of 9%, a growth at 100 µM (Hs-578T) of 17% and a GI50 (HOP-92) of 446 nM. The LC50 (concentration killing 50% of the starting cells) (HOP-92) was over 100000 nM, the TGI (HOP-92) was 70000 nM and the GI50 (NCI-H460) was 355 nM. For the same molecule, the LC50 (NCI-H460) was over 100000 nM, the TGI (NCI-H460) was 12600 nM and the GI50 (COLO 205) was 278 nM. It also gave a GI50 (KM12 [10]) of 413 nM, an LC50 (KM12 [10]) of over 100000 nM and a TGI (KM12 [10]) of over 100000 nM. The GI50 (SNB-75 [11]) was 212 nM, the LC50 (SNB-75 [11]) was over 100000 nM and the GI50 (UACC-62 [12]) was 556 nM. It also gave an LC50 (UACC-62 [12]) of over 100000 nM, a TGI (UACC-62 [12]) of over 100000 nM and a GI50 (RXF 393) of 202 nM. For the same molecule, the CC50 (RXF 393; [13]) was over 100000 nM, the GI50 (MDA-MB-231) was 1040 nM and the TGI (MDA-MB-231) was over 100000 nM. It also gave a CC50 (MDA-MB-231; [13]) of over 100000 nM.
